20 compounds from ChEMBL document CHEMBL4627348, “Synthesis of (1,3,4-thiadiazol-2-yl)-acrylamide derivatives as potential antitumor agents against acute leukemia cells” (Bioorg Med Chem Lett, 2020) can be followed below.

Each structure is given as a SMILES string. Bounds are passed on as bounds.

The subject of data set [1] is HL-60. In words: Antiproliferative activity against human HL60 cells assessed as growth inhibition at 20 uM after 48 hrs by CCK-8 assay relative to control. Format: functional. The note with it: HL-60, 48 h, read-out: GI. In a few lines: (§1)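 Single-dose screen at 20 μM in RS4;11 (human ALL), HL-60 (human promyelocytic leukemia) and HEK293T (normal-cell model). Cells exposed 48 h, viability read by CCK-8, growth inhibition ratio expressed relative to control.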

Data set [2] relates to RS4-11. In words: Antiproliferative activity against human RS4:11 cells assessed as growth inhibition at 20 uM after 48 hrs by CCK-8 assay relative to control. The data set is classed as functional. To be noted: RS4-11, 48 h, read-out: GI. A digest of the protocol: as §1
Data set [3] has as its system RS4-11. In words: Antiproliferative activity against human RS4:11 cells assessed as growth inhibition after 48 hrs by CCK-8 assay. Format: functional, cell-based. To be noted: RS4-11, 48 h.
Data set [4] is described as follows: (§2) Cytotoxicity against HEK293T cells assessed as growth inhibition at 20 uM after 48 hrs by CCK8 assay relative to control. The data set is classed as cell-based, HEK-293T. To be noted: human, HEK293T cells; read-out: GI. A digest of the protocol:
as §1

In data set [5] the test system is HL-60. In words: Antiproliferative activity against human HL60 cells assessed as growth inhibition after 48 hrs by CCK-8 assay. Format: functional, cell-based. The note with it: HL-60, 48 h.
The subject of data set [6] is HEK-293T. The experiment in a line: Cytotoxicity against human HEK293T cells assessed as growth inhibition after 48 hrs by CCK8 assay. The data set is classed as cell-based.
Data set [7] deals with HEK-293T. Described as §2. The data set is classed as cell-based. To be noted: human, hek-293t, 48 h, 20 µM. In a few lines:
as §1

As to `N#C/C(=C\c1ccccc1OS(=O)(=O)c1ccc(C(F)(F)F)cc1)C(=O)Nc1nnc(-c2cccs2)s1`, the values for the inhibition of growth at 20 µM in data set [1] and in data set [2] were 55% and 58%, respectively. Further, the IC50 in data set [3] stood at 10.5 µM; in data set [5], 17.5 µM; in data set [6], 12.3 µM. In addition, the inhibition at 48 h, 20 µM in data set [4] was 57%.

With `N#C/C(=C\c1ccccc1OS(=O)(=O)c1ccc(OC(F)(F)F)cc1)C(=O)Nc1nnc(-c2cc3ccccc3[nH]2)s1`, the inhibition of growth at 20 µM in data set [1] stood at 59%; in data set [2] it was 26%. Also, the IC50 in data set [3] is more than 20 µM; in data set [5] it was 11.1 µM; in data set [6], 14.4 µM. Further, in data set [4], the inhibition at 48 h, 20 µM turned out to be 53%.

With `COc1ccc(S(=O)(=O)Oc2ccccc2/C=C(\C#N)C(=O)Nc2nnc(-c3cccs3)s2)cc1`, the inhibition of growth at 20 µM in data set [1] was determined as 67%; in data set [2], 76%. Besides, the values for the 50% inhibitory concentration (IC50) in data set [3], in data set [5] and in data set [6] were 4.75 µM, 5.23 µM and more than 20 µM, respectively. In addition, the inhibition at 48 h, 20 µM in data set [4] was found to be 40%.

For the compound `COc1ccc(Cc2nnc(NC(=O)/C(C#N)=C/c3ccccc3OS(=O)(=O)c3ccc([N+](=O)[O-])cc3)s2)cc1`, the inhibition of growth at 20 µM in data set [1] worked out at 51%; in data set [2], 70%. Besides, the IC50 in data set [3] is 3.67 µM; in data set [5], 10.9 µM; in data set [6], more than 50 µM. The inhibition at 48 h, 20 µM in data set [4] was 17%.

For `N#C/C(=C\c1ccccc1OS(=O)(=O)c1ccccc1[N+](=O)[O-])C(=O)Nc1nnc(Cc2cccc(F)c2)s1`, the values for the inhibition of growth at 20 µM in data set [1] and in data set [2] were 23% and 68%, respectively. In data set [7], the “growth inhibition (GI)” value is given as “Non-Toxic”.

Take `Cc1ccc(S(=O)(=O)Oc2cccc(/C=C(\C#N)C(=O)Nc3nnc(-c4cccs4)s3)c2)cc1`: the inhibition of growth at 20 µM in data set [1] was determined as 62%; in data set [2] it was 25%. The figures for the half-maximal inhibitory concentration (IC50) in data set [3], in data set [5] and in data set [6] were more than 20 µM, 8.75 µM and more than 20 µM, respectively. Also, the inhibition at 48 h, 20 µM in data set [4] is 43%.

As for `N#C/C(=C\c1ccccc1OS(=O)(=O)c1ccccc1[N+](=O)[O-])C(=O)Nc1nnc(Cc2cccc3ccccc23)s1`, the inhibition of growth at 20 µM was 23% in data set [1] and 66% in data set [2]. Moreover, the “growth inhibition (GI)” value in data set [7] is “Non-Toxic”.

Turning to `N#C/C(=C\c1ccccc1OS(=O)(=O)c1ccc([N+](=O)[O-])cc1)C(=O)Nc1nnc(Cc2cccc(F)c2)s1`, the results for the inhibition of growth at 20 µM in data set [1] and in data set [2] were 18% and 65%, respectively. In data set [7], the “growth inhibition (GI)” value is “Non-Toxic”.

With `COc1ccc(-c2nnc(NC(=O)/C(C#N)=C/c3cccc(OS(=O)(=O)c4ccc(C)cc4)c3)s2)cc1`, the inhibition of growth at 20 µM in data set [1] stood at 73%; in data set [2], 79%. In addition, in data set [7], the “growth inhibition (GI)” value is “Non-Toxic”.

Turning to `COc1ccc(S(=O)(=O)Oc2ccccc2/C=C(\C#N)C(=O)Nc2nnc(Cc3ccc(C)cc3)s2)cc1`, the inhibition of growth at 20 µM in data set [1] came out at 100%; in data set [2], 79%. The IC50 in data set [3] is 1.01 µM; in data set [5] it was 4.08 µM; in data set [6], more than 50 µM. Moreover, the inhibition at 48 h, 20 µM in data set [4] came to 28%.

Consider `N#C/C(=C\c1ccccc1OS(=O)(=O)c1ccc([N+](=O)[O-])cc1)C(=O)Nc1nnc(Cc2ccccc2)s1`, for which the values for the inhibition of growth at 20 µM in data set [1] and in data set [2] were 20% and 57%, respectively. Further, the “growth inhibition (GI)” value in data set [7] is on record as “Non-Toxic”.

In the case of `COc1ccccc1-c1nnc(NC(=O)/C(C#N)=C/c2cccc(OS(=O)(=O)c3ccc(C)cc3)c2)s1`, the inhibition of growth at 20 µM was 73% in data set [1] and 41% in data set [2]. In data set [7], the “growth inhibition (GI)” value was “Non-Toxic”.

Regarding `COc1ccc(S(=O)(=O)Oc2ccccc2/C=C(\C#N)C(=O)Nc2nnc(Cc3ccccc3)s2)cc1`, the inhibition of growth at 20 µM came out at 100% in data set [1] and 78% in data set [2]. The results for the half-inhibitory concentration (IC50) in data set [3], in data set [5] and in data set [6] were 1.06 µM, 3.17 µM and more than 50 µM, respectively. For the same compound, in data set [4], the inhibition at 48 h, 20 µM came out at 23%.

With `Cc1ccc(S(=O)(=O)Oc2cccc(/C=C(\C#N)C(=O)Nc3nnc(C)s3)c2)cc1`, the inhibition of growth at 20 µM in data set [1] is 71%; in data set [2], 28%. Further, the IC50 in data set [3] was more than 20 µM; in data set [5], 5.78 µM; in data set [6], more than 50 µM. The inhibition at 48 h, 20 µM in data set [4] amounted to 27%.

As for `Cc1ccc(S(=O)(=O)Oc2ccccc2/C=C(\C#N)C(=O)Nc2nnc(C)s2)cc1`, the inhibition of growth at 20 µM in data set [1] came out at 78%; in data set [2] it was 33%. In addition, the 50% inhibitory concentration (IC50) in data set [3] was more than 20 µM; in data set [5], 11.5 µM; in data set [6], more than 20 µM. For the same compound, the inhibition at 48 h, 20 µM in data set [4] was 35%.

`COc1ccc(S(=O)(=O)Oc2ccccc2/C=C(\C#N)C(=O)Nc2nnc(Cc3cccc(F)c3)s2)cc1`: the results for the inhibition of growth at 20 µM in data set [1] and in data set [2] were 100% and 74%, respectively. The IC50 in data set [3] was 1.21 µM; in data set [5], 3.88 µM; in data set [6] it was more than 50 µM. For the same compound, the inhibition at 48 h, 20 µM in data set [4] came out at 29%.

For `COc1ccc(S(=O)(=O)Oc2ccccc2/C=C(\C#N)C(=O)Nc2nnc(Cc3cccc4ccccc34)s2)cc1`, the inhibition of growth at 20 µM in data set [1] was found to be 98%; in data set [2], 78%. For the same compound, the IC50 is 1.36 µM in data set [3], 4.7 µM in data set [5] and more than 50 µM in data set [6]. For the same compound, in data set [4], the inhibition at 48 h, 20 µM came out at 29%.

For `COc1ccc(S(=O)(=O)Nc2cccc(/C=C(\C#N)C(=O)Nc3nnc(-c4cccs4)s3)c2)cc1`, the figures for the inhibition of growth at 20 µM in data set [1] and in data set [2] were 77% and 40%, respectively. Moreover, the 50% inhibitory concentration (IC50) in data set [3] is more than 20 µM; in data set [5], 8.37 µM; in data set [6], more than 20 µM. Further, the inhibition at 48 h, 20 µM in data set [4] came to 21%.

For `N#C/C(=C\c1ccccc1OS(=O)(=O)c1ccc(F)cc1)C(=O)Nc1nnc(Cc2ccc(F)cc2)s1`, the inhibition of growth at 20 µM in data set [1] is 13%; in data set [2], 59%. In addition, the “growth inhibition (GI)” value in data set [7] is given as “Non-Toxic”.

Take `CC(=O)Nc1ccc(S(=O)(=O)Oc2cccc(/C=C(\C#N)C(=O)Nc3nnc(-c4cccs4)s3)c2)cc1`: the inhibition of growth at 20 µM amounted to 71% in data set [1] and 33% in data set [2]. The 50% inhibitory concentration (IC50) in data set [3] is more than 20 µM; in data set [5] it was 7.94 µM; in data set [6], more than 20 µM. The inhibition at 48 h, 20 µM in data set [4] is 20%.
